Laboratory results as given in ChEMBL document CHEMBL1765020, “Synthesis and structure-affinity relationships of novel dibenzylideneacetone derivatives as probes for β-amyloid plaques” (J Med Chem, 2011).
Active and inactive are the calls of the source. No cut-off for these calls is given here.

Legend:
[1] = Displacement of [125I]IMPY from amyloid beta (1 to 42) aggregate after 2 hrs by gamma counting
How it was run: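 Competition binding in 1 mL PBS (0.2 M, pH 7.4). Aggregated Aβ1-42 fibrils (60 nM final) with [125I]IMPY and inhibitor at 10^-5 to 10^-10 M, added in ethanol. Nonspecific binding was defined with 1 μM IMPY. Incubated 2 h at 37 °C with shaking, then vacuum-filtered through glass fibre filters and the bound fraction gamma-counted. IC50 was converted to Ki by Cheng-Prusoff; triplicate, mean ± SD.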

[2] = target: Amyloid-beta precursor protein (Homo sapiens) (UniProt P05067); assay: Binding affinity to amyloid beta (1 to 42) aggregate in cortex of Alzheimer disease patient brain by autoradiography; conditions: tested as the 125I-labelled form
How it was run: (§1)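 Human postmortem temporal-lobe paraffin sections were used: AD patient and normal control (person). They were deparaffinized (xylene, graded ethanol), held 30 min in PBS 0.2 M pH 7.4, incubated 1 h at room temperature with radiotracer (5 μCi/100 μL), washed 3 min in 40% ethanol, rinsed, dried and exposed to an imaging plate overnight.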

[3] = target: Amyloid-beta precursor protein (Homo sapiens) (UniProt P05067); assay: Binding affinity to amyloid beta (1 to 42) aggregate in white matter of Alzheimer disease patient brain by autoradiography; assay type: tissue-based; conditions: tested as the 125I-labelled form; how it was run: as §1
[4] = target: Amyloid-beta precursor protein (Homo sapiens) (UniProt P05067); assay: Binding affinity to amyloid beta (1 to 42) aggregate in cortex of Alzheimer disease patient brain by immunohistochemical staining using amyloid beta antibody BC05; conditions: tested as the 125I-labelled form
How it was run: (§2)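 Plaque presence and location in the AD patient temporal-lobe sections were confirmed by immunohistochemistry with monoclonal anti-Aβ1-42 antibody BC05.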

[5] = target: Amyloid-beta precursor protein (Homo sapiens) (UniProt P05067); assay: Binding affinity to amyloid beta (1 to 42) aggregate in white matter of Alzheimer disease patient brain by immunohistochemical staining using amyloid beta antibody BC05; assay type: tissue-based; conditions: tested as the 125I-labelled form; how it was run: as §2

Amyloid-beta precursor protein (Homo sapiens), sequence (P05067 whole entry): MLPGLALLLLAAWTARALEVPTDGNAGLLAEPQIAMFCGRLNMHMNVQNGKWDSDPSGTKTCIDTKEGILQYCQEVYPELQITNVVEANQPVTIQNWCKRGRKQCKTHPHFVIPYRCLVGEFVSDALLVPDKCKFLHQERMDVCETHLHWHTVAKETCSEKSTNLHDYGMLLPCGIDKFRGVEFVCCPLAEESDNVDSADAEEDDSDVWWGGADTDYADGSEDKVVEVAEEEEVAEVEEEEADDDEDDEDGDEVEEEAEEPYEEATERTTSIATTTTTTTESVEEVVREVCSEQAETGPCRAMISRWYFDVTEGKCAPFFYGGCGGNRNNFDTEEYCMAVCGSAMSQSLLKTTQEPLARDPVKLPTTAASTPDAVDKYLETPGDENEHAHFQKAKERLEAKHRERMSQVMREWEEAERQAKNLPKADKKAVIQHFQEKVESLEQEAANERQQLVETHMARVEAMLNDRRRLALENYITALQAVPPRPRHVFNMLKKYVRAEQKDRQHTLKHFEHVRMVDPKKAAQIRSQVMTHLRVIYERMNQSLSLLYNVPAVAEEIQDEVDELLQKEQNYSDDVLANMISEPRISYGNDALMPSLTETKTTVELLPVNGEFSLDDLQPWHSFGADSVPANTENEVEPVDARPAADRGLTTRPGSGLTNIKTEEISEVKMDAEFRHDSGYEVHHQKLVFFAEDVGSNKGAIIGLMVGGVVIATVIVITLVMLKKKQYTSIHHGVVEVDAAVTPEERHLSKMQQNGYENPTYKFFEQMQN

For `CN(C)c1ccc(/C=C/C(=O)/C=C/c2ccc(I)cc2)cc1`, the Ki [1] was 0.9 nM, the Activity [2] was “Active” and the Activity [3] was “Active”. The Activity [4] was “Active” and the Activity [5] was “Active”.
